Test results as given in ChEMBL document CHEMBL2380254, “Optimization of tocotrienols as antiproliferative and antimigratory leads” (Eur J Med Chem, 2013).

How the values were obtained:
MDA-MB-435 = assay: Growth inhibition of human MDA-MB-435 cells after 48 hrs by sulforhodamine B assay; format: functional; conditions: MDA-MB-435, 48 h
In short: (§1)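 NCI-60 panel cells grown in RPMI 1640 with 5% FBS and 2 mM L-glutamine, seeded at 5000–40,000 cells/well and preincubated 24 h. Five 10-fold dilutions (0.001–100 µM) from DMSO stocks were added for 48 h at 37 °C. Adherent cells were fixed with cold TCA (10% final) for 60 min at 4 °C, stained with 0.4% SRB, and read at 515 nm. GI50 was set where 100×(T−T0)/(C−T0)=50.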

SK-MEL-5 = assay: Growth inhibition of human SK-MEL-5 cells assessed as cell growth at 10 uM after 48 hrs by sulforhodamine B assay; format: functional; conditions: SK-MEL-5, 48 h, read-out: Activity
In short: (§2)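 Single-dose NCI-60 screen: adherent cells in RPMI 1640 with 5% FBS were exposed to 10 µM for 48 h at 37 °C after a 24 h preincubation. They were fixed in situ with cold TCA (10% final), stained with 0.4% SRB in 1% acetic acid, solubilized in 10 mM Tris base, and read at 515 nm. Percent growth was taken relative to time-zero and control plates.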

COLO 205 = assay: Growth inhibition of human COLO205 cells after 48 hrs by sulforhodamine B assay; format: functional; conditions: COLO 205, 48 h
In short: (§3)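 NCI-60 screen: cells in RPMI 1640 with 5% FBS and 2 mM glutamine, 5000–40,000 cells/well, preincubated 24 h. Five concentrations (10-fold dilutions; 100 to 0.001 µM) applied for 48 h at 37 °C. TCA fixation, SRB stain, absorbance at 515 nm. Time-zero plates included; GI50 where 100×(T−T0)/(C−T0)=50.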

HCT-116 = assay: Growth inhibition of human HCT116 cells assessed as cell growth at 10 uM after 48 hrs by sulforhodamine B assay; format: functional; conditions: HCT-116, 48 h, read-out: Activity
In short: (§4)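 NCI-60 single-dose screen at 10 µM: cells in RPMI 1640 with 5% FBS, preincubated 24 h, then exposed 48 h at 37 °C. TCA fixation (16% final for suspension cells), SRB staining, absorbance 515 nm. Percent growth relative to time-zero and untreated control plates; negative values indicate cell kill.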

SF-539 = assay: Growth inhibition of human SF539 cells assessed as cell growth at 10 uM after 48 hrs by sulforhodamine B assay; format: functional; conditions: SF-539, 48 h, read-out: Activity; in short: as §2
UO-31 = assay: Growth inhibition of human UO31 cells assessed as cell growth at 10 uM after 48 hrs by sulforhodamine B assay; format: functional; conditions: UO-31, 48 h, read-out: Activity
In short: (§5)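 Single-dose NCI-60 test at 10 µM. Cells were grown in RPMI 1640 with 5% FBS and 2 mM L-glutamine, preincubated 24 h, with T0 plates TCA-fixed. Exposure was 48 h at 37 °C, 5% CO2. Cells were fixed with cold TCA (final 10%, 4 °C, 60 min), stained with SRB and read at 515 nm. Percent growth was taken relative to T0 and untreated control; negative values denote cell kill.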

HOP-92 [1] = assay: Growth inhibition of human HOP92 cells assessed as cell growth at 10 uM after 48 hrs by sulforhodamine B assay; format: functional; conditions: HOP-92, 48 h, read-out: Activity; in short: as §4
OVCAR-8 = assay: Growth inhibition of human OVCAR8 cells assessed as cell growth at 10 uM after 48 hrs by sulforhodamine B assay; format: functional; conditions: OVCAR-8, 48 h, read-out: Activity; in short: as §2
U-251 = assay: Growth inhibition of human U251 cells after 48 hrs by sulforhodamine B assay; format: functional; conditions: U-251, 48 h
In short: (§6)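 NCI-60 five-dose screen. Cells were grown in RPMI 1640 with 5% FBS and 2 mM L-glutamine, plated at 5000–40,000 cells/well and incubated 24 h before dosing, with T0 plates TCA-fixed. DMSO stocks were diluted to doses of […] and exposed 48 h at 37 °C, 5% CO2. Cells were fixed with cold TCA (final 10%, 60 min, 4 °C), stained with 0.4% SRB in 1% acetic acid for 10 min, solubilized in 10 mM trizma base and read at 515 nm. GI50 is where 100×(T−T0)/(C−T0)=50.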

TK-10 = assay: Growth inhibition of human TK10 cells assessed as cell growth at 10 uM after 48 hrs by sulforhodamine B assay; format: functional; conditions: TK-10, 48 h, read-out: Activity; in short: as §5
NCI-H522 = assay: Growth inhibition of human NCI-H522 cells assessed as cell growth at 10 uM after 48 hrs by sulforhodamine B assay; format: functional; conditions: NCI-H522, 48 h, read-out: Activity; in short: as §2
A498 = assay: Growth inhibition of human A498 cells assessed as cell growth at 10 uM after 48 hrs by sulforhodamine B assay; format: functional; conditions: A498, 48 h, read-out: Activity; in short: as §4
CAKI-1 = assay: Growth inhibition of human CAKI-1 cells assessed as cell growth at 10 uM after 48 hrs by sulforhodamine B assay; format: functional; conditions: CAKI-1, 48 h, read-out: Activity; in short: as §4
UACC-62 = assay: Growth inhibition of human UACC62 cells after 48 hrs by sulforhodamine B assay; format: functional; conditions: UACC-62, 48 h; in short: as §6
NCI-H226 = assay: Growth inhibition of human NCI-H226 cells after 48 hrs by sulforhodamine B assay; format: functional; conditions: NCI-H226, 48 h; in short: as §1
MOLT-4 = assay: Growth inhibition of human MOLT4 cells assessed as cell growth at 10 uM after 48 hrs by sulforhodamine B assay; format: functional; conditions: MOLT-4, 48 h, read-out: Activity
In short: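 Single 10 µM dose applied to suspension cells in RPMI 1640 with 5% FBS and 2 mM L-glutamine for 48 h at 37 °C. Settled cells were fixed with 80% TCA (16% final), stained with SRB, and read at 515 nm. Percent growth was calculated against time-zero and untreated control optical densities.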

SNB-75 = assay: Growth inhibition of human SNB75 cells assessed as cell growth at 10 uM after 48 hrs by sulforhodamine B assay; format: functional; conditions: SNB-75, 48 h, read-out: Activity; in short: as §5
HOP-92 [2] = assay: Growth inhibition of human HOP92 cells after 48 hrs by sulforhodamine B assay; format: functional; conditions: HOP-92, 48 h; in short: as §3
[3] = Antiproliferative activity against mouse +SA cells by MTT assay; format: functional, cell-based; conditions: +SA cell
In short: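 Mouse +SA mammary epithelial cells in serum-free DMEM/F12 with BSA, transferrin, insulin and EGF. Compounds from DMSO stock conjugated to BSA (overnight, 37 °C); 0–40 µM, final DMSO <0.1%. MTT 0.42 mg/mL for 4 h at 37 °C, isopropanol solubilization, OD 570 nm. Cell number from a standard curve; IC50 by non-linear regression.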

BT-549 = assay: Growth inhibition of human BT549 cells after 48 hrs by sulforhodamine B assay; format: functional; conditions: BT-549, 48 h; in short: as §3
K562 = assay: Growth inhibition of human K562 cells assessed as cell growth at 10 uM after 48 hrs by sulforhodamine B assay; format: functional; conditions: K562, 48 h, read-out: Activity; in short: as §4
OVCAR-4 = assay: Growth inhibition of human OVCAR4 cells after 48 hrs by sulforhodamine B assay; format: functional; conditions: OVCAR-4, 48 h; in short: as §1

Structure (SMILES)	GI50 (MDA-MB-435) [µM]	growth at 10 µM (SK-MEL-5) [%]	GI50 (COLO 205) [µM]	growth at 10 µM (HCT-116) [%]	growth at 10 µM (SF-539) [%]	growth at 10 µM (UO-31) [%]	growth at 10 µM (HOP-92 [1]) [%]	growth at 10 µM (OVCAR-8) [%]	GI50 (U-251) [µM]	growth at 10 µM (TK-10) [%]	growth at 10 µM (NCI-H522) [%]	growth at 10 µM (A498) [%]	growth at 10 µM (CAKI-1) [%]	GI50 (UACC-62) [µM]	GI50 (NCI-H226) [µM]	growth at 10 µM (MOLT-4) [%]	growth at 10 µM (SNB-75) [%]	GI50 (HOP-92 [2]) [µM]	IC50 [3] [µM]	GI50 (BT-549) [µM]	also measured
COc1ccc(CCN2COc3cc(C)c4c(c3C2)CC[C@@](C)(CC/C=C(\C)CC/C=C(\C)CCC=C(C)C)O4)cc1OC	1.66	90	1.79	-84	88.8	51.2	32.7	-70.7	1.67	97.7	-45.8	83.2	79.8	1.64	2	0.05	45.2	1.55	0.87	1.97	growth at 10 µM (K562): 3.17%; GI50 (OVCAR-4): 1.63 µM
CC(C)=CCC/C(C)=C/CC/C(C)=C/CC[C@]1(C)CCc2c3c(cc(C)c2O1)OCN(CCCCCO)C3	5.8	83.9	3.39	-89.6	95	50.4	62.3	-18.9	5.71	76.3	4.69	89.7	74.4	5.87	6.19	-1.68	74.8	5.42	0.7	7.34	growth at 10 µM (K562): -35%; GI50 (OVCAR-4): 5.68 µM
